Screening results as filed in PubChem BioAssay.
M4 ag: human M4 muscarinic receptor agonists, primary screen, CHO-K1 cells, Fluo-8 calcium fluorescence; CHO-K1 hM4/Gqi5; vehicle 0%, full acetylcholine response 100%; 360,000 tested, 0.14% active; AID 624127, 2012; Muscarinic acetylcholine receptor M4 (Homo sapiens), P08173; activation, % at 3 µM;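 active = activation above the run mean over all test wells plus 3 SD, cut at about 32% in these data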;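 note: peak over basal fluorescence ratio per well then scaled between controls; 0% = DMSO wells and 100% = acetylcholine at EC100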
Target sequence (P08173 whole entry, looked up): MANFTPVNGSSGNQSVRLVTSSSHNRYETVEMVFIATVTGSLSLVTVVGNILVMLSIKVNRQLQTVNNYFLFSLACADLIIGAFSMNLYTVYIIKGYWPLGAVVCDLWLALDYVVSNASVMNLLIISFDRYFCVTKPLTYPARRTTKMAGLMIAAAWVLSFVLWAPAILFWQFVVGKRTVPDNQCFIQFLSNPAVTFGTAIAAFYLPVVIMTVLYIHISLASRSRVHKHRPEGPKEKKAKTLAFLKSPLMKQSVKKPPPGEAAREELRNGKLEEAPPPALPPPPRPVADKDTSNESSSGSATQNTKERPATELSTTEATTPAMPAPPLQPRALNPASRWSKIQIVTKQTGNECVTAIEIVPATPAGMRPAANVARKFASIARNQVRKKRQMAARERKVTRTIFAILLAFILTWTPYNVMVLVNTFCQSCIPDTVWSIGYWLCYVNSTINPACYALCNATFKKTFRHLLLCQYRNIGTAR
M4 PAM: human M4 muscarinic receptor positive allosteric modulators, primary screen, CHO-K1 cells, Fluo-8 calcium fluorescence; Muscarinic acetylcholine receptor M4 (Homo sapiens), P08173; CHO-K1 hM4/Gqi5, ACh EC20; 0% = ACh EC20, 100% = maximal ACh; activation, % at 3 µM; 360,000 tested, 0.4% active; AID 624126, 2012;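 active = activation above its plate's cutoff, the mean activation of sample wells plus 3 SD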
CHRM5 PAM: human M5 muscarinic receptor positive allosteric modulators, primary screen, CHO-K1 cells, Fluo-8 calcium fluorescence; activation, % at 3 µM; 360,000 tested, 0.3% active; CHO-K1 hM5, ACh EC20 PAM; 0% = ACh EC20, 100% = ACh EC100;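 active = activation above the run cutoff, the mean activation of all test compounds plus 3 SD, cut at about 18% in these data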
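Assay system: CHO-K1 hM5 cells / Incubation: Fluo-8 loading 80 min at 37 °C plus 30 min room temperature / Technique: Fluo-8 calcium dye fluorescence, kinetic read / Repeats: single replicate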
CHRM5 antagonist: human M5 muscarinic receptor antagonists, primary screen, CHO cells, Fluo-8 calcium fluorescence. Muscarinic acetylcholine receptor M5 (Homo sapiens), P08912. CHO-hM5 cells, ACh EC80. inhibition, % at 3 µM. 360,000 tested, 0.59% active. AID 624040, 2012;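 active = inhibition above a per-plate cutoff, the mean of that plate's test compounds plus 3 SD, cut at about 27% in these data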;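 note: 0% = acetylcholine EC80 with DMSO and 100% = DMSO without agonist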
M4 antag: human M4 muscarinic receptor antagonists, primary screen, CHO cells, Fluo-8 calcium fluorescence; Muscarinic acetylcholine receptor M4 (Homo sapiens), P08173; CHO-hM4 cells, ACh EC80; inhibition, % at 3 µM; 360,000 tested, 0.73% active; AID 624125, 2012;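 active = inhibition above its plate's cutoff, the mean inhibition of sample wells plus 3 SD, cut at about 27% in these data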;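 note: 0% = acetylcholine EC80 with DMSO and 100% = DMSO without agonist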
M5 ag: human M5 muscarinic receptor agonists, primary screen, CHO-K1 cells, Fluo-8 calcium fluorescence; CHO-K1 hM5 cells; 0% DMSO wells, 100% maximal acetylcholine response; activation, % at 3 µM; 360,000 tested, 0.19% active; AID 624037, 2012;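 active = activation above the run's mean over test compounds plus 3 SD, cut at about 23% in these data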;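 note: signal is peak over basal fluorescence ratio across the kinetic read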
* hit, by the source's call. Most compounds without a hit are left out; they make up all but 1.9% or so of the library.

SMILES	M4 ag	M4 PAM	CHRM5 PAM	CHRM5 antagonist	M4 antag	M5 ag
N#Cc1nc(-c2ccccc2Cl)oc1N1CCN(C(=O)c2ccco2)CC1	0.4	6.7	23.0*	-18.5	-6.9	-0.4
COc1cc(C(=O)N[C@H](C(=O)Nc2nnc(C3CC3)s2)C(C)C)cc(OC)c1OC	-0.3	-0.6	-1.2	2.4	-2.1	-1.5
O=C(NCc1ccccc1)NC(=O)c1ccc(Cl)cc1	0.5	0.9	18.8*	-7.6	-7.2	-0.3
Cc1c(N2C(=O)SC(CC(=O)O)C2=O)c(=O)n(-c2ccccc2)n1C (stereo not drawn)	0.8	6.4	19.5*	-2.2	-2.0	-3.4
OCC1(Cc2ccccc2)CCN(Cc2ccc(-c3ccco3)cc2)CC1	2.2	-20.1	-8.5	12.2	30.1*	-14.5
COc1cc(C2CC(C(F)(F)F)n3ncc(C(=O)O)c3N2)cc(OC)c1OC (stereo not drawn)	0.1	-1.3	7.0	-8.0	11.6	-0.5
CCOC(=O)c1cn(Cc2ccccc2)c2cc(C)nn2c1=O	0.4	-1.5	-0.4	6.5	-10.9	0.8
COc1cccc(NC(=O)CSCC(=O)Nc2ccccc2)c1	1.2	-4.0	-3.1	-7.3	-3.4	1.8
O=C(Nc1c[nH]c(=O)[nH]c1=O)c1cccc([N+](=O)[O-])c1	0.5	-6.6	21.7*	-15.8	-7.4	4.2
COc1cc2c(cc1NC(=O)CN1CCN(S(=O)(=O)c3ccc(C)cc3)CC1)oc1ccccc12	1.4	21.7*	-0.6	9.5	-7.5	-0.8
Cn1c(=O)c(C(=O)COc2ccc(C#N)cc2)c(N)n(Cc2ccccc2)c1=O	28.9	-10.6	-17.8	12.3	-1.7	38.0*
NC(=O)c1c(-c2ccc(Cl)cc2Cl)csc1NC(=O)Cc1ccccc1	9.1	-24.6	-18.6	38.1*	2.7	-0.2
COc1ccc(NC(=O)c2c(Nc3ccccc3)sc(C(=O)c3ccc(F)cc3)c2N)cc1	14.0	-13.9	-14.7	28.0*	13.3	3.9
c1cnc2c(C3NCCc4c3[nH]c3ccccc43)cccc2c1 (stereo not drawn)	2.7	-14.3	-7.7	7.5	38.3*	1.7
Cc1noc(C)c1COc1ccc(C(=O)NCCc2ccccn2)cc1	5.3	29.0*	9.1	1.7	-15.0	-1.8
CCCN1CCC(=O)N(CCSc2ccc(OC)cc2)CC1	5.4	0.3	18.6*	-9.8	-13.8	2.7
CCN(CC)CCNC(=O)c1ccc(NC(=O)c2ccc(Cl)c(S(=O)(=O)N3CCCCCC3)c2)cc1	1.0	-46.0	-33.5	79.2*	69.8*	-18.8
CCC(Oc1ccc(C)c(C)c1)C(=O)O (stereo not drawn)	0.4	4.2	-4.4	14.8	5.9	1.7
O=C(/C=C/c1c(F)cccc1Cl)NCCCN1CCOCC1	0.6	16.5*	2.2	6.9	3.1	-3.6
O=C(NC1CC1)C1CCN(c2ccc(S(=O)(=O)N3CCOCC3)cc2)CC1	2.4	0.4	-7.0	6.5	-2.3	1.2
O=C1CCN(Cc2ccccc2)C(=O)N1	0.6	12.2	7.1	2.5	-4.0	2.1
Cc1ccc(C(=O)Nc2cccc(C(=O)NCc3ccccc3)c2)o1	3.7	-0.8	-6.3	11.5	26.9*	-3.7
O=C(CSc1ncn[nH]1)Nc1ccc([N+](=O)[O-])cc1Br	4.8	-1.2	0.1	-14.0	-13.1	0.7
CCCC(=O)Nc1ccc2c(c1)nc1n2CCOC1	0.8	31.0*	4.7	-10.0	3.1	3.0
O=C(COC(=O)c1nc(Cl)ccc1Cl)Nc1ccc(Cl)cc1	3.8	22.0*	-3.3	3.2	-9.2	-8.4
SMILES	M4 ag	M4 PAM	CHRM5 PAM	CHRM5 antagonist	M4 antag	M5 ag
O=C(NCC1CCCO1)c1ccccc1 (stereo not drawn)	0.4	0.2	1.1	-3.5	4.9	-6.9
CCOC(=O)CC1(C)Oc2ccccc2N1S(=O)(=O)c1ccc(C)cc1 (stereo not drawn)	3.1	-5.4	-12.2	-7.2	-9.9	-6.2
Cc1onc(-c2c(Cl)cccc2Cl)c1C(=O)N1CCc2ccccc21	-0.6	-31.8	-18.2	13.3	37.9*	-11.9
Cc1nn(CC(=O)Nc2nccs2)c(C)c1[N+](=O)[O-]	-0.1	1.5	-1.5	7.8	3.8	1.6
O=C(Nc1ccc2c(c1)OCO2)c1ccc2sc([C@H]3C[C@H](O)[C@@H](CO)O3)nc2c1	1.4	16.1*	-2.2	-4.2	-19.5	0.2
Cc1ccccc1N(CC(=O)Nc1ccccc1C(=O)NCc1ccco1)S(=O)(=O)c1ccccc1	10.1	-12.6	-18.4	21.7	2.5	1.9
CCOC(=O)c1cc2nc(-c3ccccc3)cc(C)n2n1	-0.1	2.3	-3.0	0.4	-5.3	-1.2
Cc1cc(C)nc(NS(=O)(=O)c2ccc(NC(=O)C(C)C)cc2)n1	-2.6	-12.2	4.1	6.5	61.9*	2.8
COc1ccc(C2c3[nH]c4ccccc4c3C[C@H]3C(=O)N(C4CCN(Cc5ccccc5)CC4)CC(=O)N23)c(OC)c1 (stereo partly drawn)	4.7	-14.6	-4.3	6.4	27.3*	-4.1
Cc1ccc(N2CCN(C(=O)C(=O)c3ccc(F)c(F)c3)CC2)cc1	5.8	1.2	-2.3	-1.5	-3.4	0.4
CC(C)c1cc(C(=O)Nc2cccnc2)no1	1.4	9.0	-1.4	0.9	-9.5	-4.4
CC(=O)Oc1cc2cccc(OC(C)=O)c(=O)c2c(OC(C)=O)c1OC(C)=O	-0.6	-0.4	-0.6	8.9	7.8	1.8
Cc1ccccc1C(=O)NNC(=S)NC(=O)c1cccs1	39.1*	-13.1	-10.9	14.7	8.9	15.3
